# Assay results: ChEMBL document CHEMBL4513216, “Probing the Open Global Health Chemical Diversity Library for Multistage-Active Starting Points for Next-Generation Antimalarials” (ACS Infect Dis, 2020)
# Assay: Toxicity liver stage against HepG2, at 10uM
# Assay type: cell-based
# Parameters: test concentration 10 uM, cell line HepG2-A16-CD81EGFP
# Details: human, HepG2-A16-CD81EGFP cells; read-out: INHIBITION
# In short: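 Uninfected HepG2-A16-CD81EGFP cells, 3 × 10^3 per well, 1536-well, plated on prespotted compound at 10 μM final, parasite-free screening media added to match infected plates; puromycin 10 μM positive, DMSO 0.5% negative; run in parallel with 48 h PbLuc assay at 37 °C, 5% CO2; viability by CellTiter-Glo luminescence, normalized to controls.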
row,Compound,cytotoxicity at 10 µM [%]
1,O=C(Cc1ccc(Br)cc1)N1CC(S(=O)(=O)C2CCCCC2)C1,-1.13
2,CC(=O)N1CCCC1c1nnn2cc(-c3ccncc3)ccc12 (stereo unspecified),7.28
3,NC(=O)C1CN(C(=O)Nc2ccccc2OCC(F)(F)F)CCO1 (stereo unspecified),-7.75
4,CCN(Cc1ccoc1)C(=O)c1cc(S(N)(=O)=O)c(C)o1,-2.98
5,CCOC(=O)CNC(=O)N1CCN(c2ncccn2)CC1,10.6
6,COC1CN(C(=O)NCC(N)=O)CCC(=O)N(C)c2ccccc21 (stereo unspecified),-3.84
7,Cc1csc(CNC(=O)Nc2ccc3c(c2)OCO3)n1,-15.7
8,Cc1ccc(C(N)c2cccc(S(C)(=O)=O)c2)cc1 (stereo unspecified),3.18
9,Cc1cccc(CC(=O)NCCCOC(C)C)c1,-2.25
10,COCCOCC(=O)Nc1cc(C)ccc1F,3.91
11,CCN1CCN(c2ccc(F)cc2C(C)NCc2ccccn2)CC1 (stereo unspecified),7.96
12,O=C(CNc1cccc(S(=O)(=O)C(F)F)c1)NCc1ccco1,-40.5
13,O=c1ccc2c(n1Cc1ccncc1)CCN(C1CCOC1)CC2 (stereo unspecified),-1.31
14,O=C(Cc1cccs1)N1CCC(O)(CN2CCc3ccccc3C2)C1 (stereo unspecified),-1.47
15,COC(=O)[C@H]1CN(C(=O)c2cscn2)C[C@@H]1c1ccc(F)cc1,-26.3
16,CSc1ncc(C(=O)N2C[C@@H]3CC[C@H]2CN(S(=O)(=O)N(C)C)C3)cn1,0.0773
17,Cc1nc(C)n(CC2CCCCN2CCC(=O)Nc2cc(C)on2)n1 (stereo unspecified),-2.86
18,O=C(COc1ccccc1)N1C[C@@H]2COC[C@]2(COc2cccnc2)C1,-100
19,O=S(=O)(NCC(O)c1ccoc1)c1ccc(Br)s1 (stereo unspecified),5.76
20,Cc1cc(C(=O)NS(=O)(=O)Cc2ccon2)c(C)o1,4.42
21,O=C(NCc1csc(Cc2ccccc2)n1)C1NCCc2[nH]cnc21 (stereo unspecified),-4.32
22,O=C(NCCN1CCCCCC1)c1n[nH]c(=O)c2ccccc12,-9.86
23,Cc1ccsc1CN(C)CCc1scnc1C,-17.6

row,Compound,cytotoxicity at 10 µM [%]
1,CCCc1cc(=O)n(CC(=O)NCCOC)c(-n2nc(C)cc2C)n1,1.69
2,CC(C)n1nc(Cn2cccn2)c2c1CN(C1CCOC1)C2 (stereo unspecified),6.95
3,O=C1CCC2(CCCN(C(=O)c3cccs3)C2)N1 (stereo unspecified),6.88
4,CC(C)C(=O)NC1CCN(c2cccc(OC(F)(F)F)c2)C1=O (stereo unspecified),-4.13
5,CN(Cc1cccnc1)[C@@H]1CN(CC2CC2)[C@@H]2CCCO[C@H]12,-1.48
6,Cc1nc(C2CCCN2C(=O)Cc2ccc3c(c2)OCO3)nc(O)c1C (stereo unspecified),-34.9
7,CSCC[C@H](NC(=O)Cn1ccc2ccc(Cl)cc21)C(=O)O,6.59
8,CCCc1nnc(NC(=O)N2CCCC2c2ccncc2)s1 (stereo unspecified),5.36
9,Cc1ccccc1C(NC(=O)CCCS(C)(=O)=O)C(C)(C)C (stereo unspecified),-9.4
10,COCCN1CCC2(CCCN(C(=O)c3cnoc3C)C2)C1=O (stereo unspecified),-23.8
11,Nc1cc2c(nn1)CCN(C(=O)c1csc(-c3ccco3)n1)C2,-2.79
12,O=C(CN1CCS(=O)(=O)CC1)NCc1cccc(Br)c1,6.32
13,Cc1cc(CN(C)CCC(O)c2ccccc2)nn1C (stereo unspecified),-17.3
14,Cc1nc(CC(C)C)cc(C(=O)N2C[C@@H](CN(C)C)[C@@H](CO)C2)n1,0.868
15,Cc1noc(CNC(=O)[C@@H](C)NC(=O)OC(C)(C)C)n1,4.91
16,CC(C)c1csc(C2CCCN(C(=O)c3ccc(=O)n(C)c3)C2)n1 (stereo unspecified),-48.2
17,CSCCC(=O)NS(=O)(=O)c1ccc2c(c1)OCCO2,-14.7
18,Cn1cc(CN2CCCN(C(=O)c3sccc3C#N)CC2)cn1,-1.37
19,COc1ncccc1NC(=O)NC1CCCN(c2ncccn2)C1 (stereo unspecified),-28.8
20,CCC(C)(C)CC(=O)NC(C)C(=O)Nc1ccc(-n2cncn2)cc1 (stereo unspecified),3.47
21,Fc1cnc(N2CCOCC3(CCCNC3)C2)nc1 (stereo unspecified),-5.36
22,O=C(c1nnn(-c2ccc(F)cc2)n1)N(CCO)Cc1ccccc1,1.56
23,COCCN(CC1CC1)c1nc(CCN)nc2ccccc12,9.22
